# E coli WT exp: growth inhibitors of wild-type E. coli, primary screen, strain BW25113, expanded library, OD600; OD600 absorbance; growth inhibition, % at 100 µM; 98,000 compounds, 0.15% hits; AID 710, 2007;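 active means growth inhibition above about 50% at one test dose, limit read from the data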;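 further: growth measured after 20 h incubation at 37 °C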
# Ecoli tolC: growth inhibitors of E. coli tolC mutant, primary screen, strain BW25113 ΔtolC::kan, 384-well. OD615. AID 573, 2007. growth inhibition, % at 10 µM (by protocol). 65,000 compounds, 2.2% hits;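 active means growth inhibition at or above a cutoff equal to the mean over every tested compound plus 3 SD, cut at about 60% in these data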;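 further: growth measured after 20 h incubation at 37 °C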
#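 Test system: E. coli BW25113 ΔtolC::kan bacteria; incubation: 37 °C, 20 h exposure; medium: LB broth supplemented with 50 µg/mL kanamycin; read-out basis: percent growth inhibition; signal: A615 absorbance measurement; compound: 10 µM final, single dose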
# Lung fibro prol: antiproliferative effect on LL 47 fibroblasts – human, LL 47 cells, CellTiter-Glo luminescence, primary screen; viability, % at 10 µM; LL 47 human lung fibroblast viability, ATP luminescence; active compounds read low; 85,000 compounds, 1.1% hits; AID 719, 2007;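 active means viability at or below 50% in the single dose screen; inactive means viability above 50%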;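 further: compound exposure lasted 72 h before the ATP readout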
#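 Benchmarks: Cell-only wells, no compound | Test system: LL 47 human lung fibroblasts, passage 12 or lower | Input: 1,150 cells/well | Measured by: CellTiter-Glo luminescence measuring cellular ATP | Medium: IMEM, 15% FBS supplement | Schedule: Overnight attachment after seeding, then 72 h compound exposure at 37 °C | Doses: Compound addition at 0.1% DMSO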
# H69AR inhibit: proliferation blockers of H69AR lung cancer cells, primary screen, cell-based, human, 86K library; 85,000 compounds, 6% hits; H69AR lung tumor viability, ATP luminescence, 72 h; active compounds read low; viability, % at 10 µM;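 active means viability at or below 40%; inactive means viability above 40%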;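 further: multidrug resistant small cell line overexpressing MRP-1 efflux transporter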
# HUVEC inhibit: inhibitors of HUVEC proliferation, primary screen, cell-based, 384-well; 86,000 compounds, 1.1% hits; AID 648, 2007; viability, % at 10 µM (by protocol); CellTiter-Glo luminescence, 72 h; active compounds read low;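 active means viability at or below 30%; inactive means viability above 30%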
# Jurkat viability: cytotoxicity toward Jurkat T cells, primary screen, cytotoxicity control, cell-based, Jurkat E6.1, 60K MLSMR library. 56,000 compounds, 1.2% hits. inhibition, % at 4 µM. Jurkat E6.1 viability, ATP luminescence, 48 h. AID 463, 2006;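 active means inhibition above the mean inhibition of all tested compounds plus 3 SD, cut at about 28% in these data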
# Hits are given with their value; n = inactive; x = not tested or not shown. An excerpt weighted towards active compounds, which were near 6.4% of everything screened.
SMILES,E coli WT exp,Ecoli tolC,Lung fibro prol,H69AR inhibit,HUVEC inhibit,Jurkat viability
CC(=O)c1sc(Nc2nc3ccc(F)cc3s2)nc1C,n,n,n,20.8,n,n
CC(C)(C)NC(=O)Cn1c(-c2nonc2N)nc2ccccc21,n,x,n,n,n,x
Cc1cccc(-n2ncc3c(N4CCC(C)CC4)ncnc32)c1,n,94,n,n,n,n
O=C(COc1c(F)c(F)c(C(F)(F)F)c(F)c1F)Nc1ccc(N2CCOCC2)c(Cl)c1,n,100,n,n,n,n
CCOc1ccc(CCn2c(-c3ccco3)nc3ccccc3c2=O)cc1OCC,n,x,n,32,n,x
COc1ccc(S(=O)(=O)Cc2ccc(C(=O)N3CCN(c4ccc(Cl)cc4)CC3)o2)cc1,n,n,n,n,n,n
Cc1nn(-c2ccccc2)c2sc(C(=O)OC3CCOC3=O)cc12 (configuration not stated),n,n,n,n,n,n
CC1CCN(c2nc3c(c(=O)[nH]c(=O)n3C)n2CCSc2ncccn2)CC1,x,n,n,n,n,n
CCOc1ccc(OCC)c(NC(=O)C2CCN(c3ncccn3)CC2)c1,n,n,n,n,n,n
Cc1ccc(NS(=O)(=O)c2ccc3c(c2)c(=O)n(C)c(=O)n3C)cc1F,n,n,n,n,n,x
Oc1ccc(Br)cc1-c1cc(-c2ccccc2F)[nH]n1,n,n,n,n,n,x
CC1CCN(C(=O)c2ccc(COc3ccccc3Cl)o2)CC1,n,86.7,n,n,n,n
Cc1nc2c(-c3ccc(F)cc3)c(C)nn2c(C)c1CCC(=O)N1CCN(c2ccc(F)cc2)CC1,n,x,n,n,n,x
CC1(C)CC2(CCO1)CNC(=O)O2 (configuration not stated),n,n,n,n,n,n
Cc1ccc2nc(N3CCN(C(=O)c4cccs4)CC3)c(C#N)cc2c1,n,n,n,n,n,n
CCCCCCc1cc2cc(-c3nnc(-c4cc(OC)c(OC)c(OC)c4)o3)c(=O)oc2cc1O,x,x,n,2.3,n,x
C=CCNC(=S)NNC(=O)c1ccc(OCCC)cc1,x,x,n,n,n,x
CCN(c1ccccc1)S(=O)(=O)c1ccc(C(=O)Nc2nnc(COC)o2)cc1,n,95,n,n,n,n
O=C(Nc1ccc2oc(-c3ccccc3Cl)nc2c1)c1cncc(Br)c1,n,n,n,18.3,17.0,n
CCc1nc(NC(C)C)c2oc3ccccc3c2n1,n,n,n,n,n,x
Cc1cc(NC(=O)CSc2nc(C(C)C)nc3ccccc23)no1,n,x,n,14,n,x
COc1ccc(OC)c(NC(=O)c2c(NC(=O)CNCc3ccco3)sc3c2CCC3)c1,n,n,n,16,n,n
C=CCNC(=O)/C(=C\c1ccc([N+](=O)[O-])cc1)NC(C)=O,n,x,x,x,x,x
COc1ccc(-n2c(SCC(=O)Nc3ccc4c(c3)OCO4)nc3ccccc3c2=O)cc1,n,n,n,n,n,n
CCOC(=O)C1CCCN(c2ncnc3c2cnn3-c2cccc(C)c2)C1 (configuration not stated),n,n,n,x,n,x
SMILES,E coli WT exp,Ecoli tolC,Lung fibro prol,H69AR inhibit,HUVEC inhibit,Jurkat viability
CCCCOc1ccc(Br)cc1/C(C)=N/NC1=NCCN1,x,x,23,n,7.1,x
COCCNc1nc2c(c(=O)n(C)c(=O)n2C)n1Cc1cccc(C)c1,n,n,n,n,n,28
C/C=C/CSc1nc2c(c(=O)[nH]c(=O)n2C)n1Cc1ccc(C)cc1,n,n,n,18,n,n
O=C(COC(=O)c1ccccc1NCc1ccco1)Nc1ccc2c(c1)OCO2,n,x,n,n,n,x
CCOC(=O)CSc1nc2ccccc2c(=O)n1CC,n,n,n,n,n,n
CCC(C)N1C(=O)C2C(C(=O)Nc3cccc(OC)c3)C3C=CC2(O3)C1C(=O)NC1CCCCC1C (configuration not stated),n,n,n,n,n,n
CC(C)CCn1c(SCc2ccc(Cl)cc2)nc2c1c(=O)[nH]c(=O)n2C,n,n,n,28,n,n
CCCCNC(=O)NS(=O)(=O)c1ccc(NS(=O)(=O)c2ccccc2)cc1,n,n,n,n,n,x
O=C(NCc1ccccn1)C1C2C=CC(C2)C1C(=O)Nc1ccc(F)cc1 (configuration not stated),x,x,n,n,n,x
Cc1ccc(C(=O)N2CCCC(c3nc4c(nnn4Cc4ccccc4)c(=O)[nH]3)C2)cc1 (configuration not stated),n,n,x,x,x,n
Clc1ccc(-c2ccc(/C=N/Nc3cc(N4CCOCC4)nc(N4CCOCC4)n3)o2)cc1,x,x,n,30,13,x
COc1ccccc1NC(=O)C1CC(=O)N(c2ccc(F)cc2)C1 (configuration not stated),n,n,n,n,n,n
COc1ccc(-c2csc(N(CCCN(C)C)C(=O)c3cccs3)n2)cc1,n,n,n,22,n,n
O=c1[nH]c(CN2CCC(c3nc4ccccc4s3)CC2)nc2sc3c(c12)CCC3,x,n,n,n,n,n
CCC(=O)N1c2ccc(S(=O)(=O)CCC(=O)NCc3cccs3)cc2CC1C (configuration not stated),n,x,n,30.4,n,x
COc1ccc(CCNc2oc(COc3ccccc3F)nc2C#N)cc1,n,88,n,n,n,n
Cc1c(-c2nc(N)nc(Nc3ccc(F)cc3)n2)oc2ccccc12,n,n,n,21,n,n
CN1CCN(CCCNc2nc3ccccc3c3nc(-c4ccccc4)nn23)CC1,x,n,n,27.9,n,n
Cn1c(SCC2CCCCC2)nnc1-c1ccncc1,n,n,n,n,n,n
O=C(/C=C/NNC(=O)c1cccc(Br)c1)c1cccc(Br)c1,n,x,n,n,n,x
CCCc1nc2sc3c(SCC(=O)NCc4ccco4)ncnc3c2c2c1CCC2,n,n,n,8.6,n,x
CC1CCN(C(=O)Cn2cc3c(n2)CCCC3)CC1,n,n,n,n,n,n
NCCCCCc1nnc(SCc2ccc(Cl)c(Cl)c2)o1,n,x,n,n,n,x
CCC1CC2CC(NC(C)=O)C1C2 (configuration not stated),n,x,n,n,n,x
COc1cc(Cn2c(-c3nonc3N)nc3ccccc32)ccc1C,n,n,48,18,n,31
SMILES,E coli WT exp,Ecoli tolC,Lung fibro prol,H69AR inhibit,HUVEC inhibit,Jurkat viability
CCCCOn1c(C)c(C(=O)OCC)c2c3nonc3ccc21,x,66,n,n,n,n
CCCN1CCN(CCCNC(=O)CCNC(=O)Cn2ccc3ccccc3c2=O)CC1,n,x,n,n,n,x
CCCn1c(CN(Cc2ccccc2)Cc2ccccc2)nc2c1c(=O)n(C)c(=O)n2C,n,64.7,n,n,n,n
Cc1ccc(NC(=O)Cn2c(=O)oc3cc(S(=O)(=O)N4CCC(C)CC4)ccc32)cc1C,n,x,n,17,n,x
Cc1cc(NC(=O)CSc2nc3ccccc3c(=O)n2Cc2ccc(F)cc2)no1,n,n,n,40,n,n
CCc1nc2ccccc2c(=O)n1NC(=O)c1c(O)c2ccccc2[nH]c1=O,n,85.0,n,n,n,n
CNc1nnc(-c2cc3cc(Cl)ccc3oc2=O)s1,n,x,n,n,n,x
COc1ccc(CNC(=O)c2c(N)n(CCCN3CCOCC3)c3nc4ccccc4nc23)cc1,n,x,n,1.2,7.0,x
Cc1nc2sccn2c(=O)c1CCN1CCC(=C(c2ccc(F)cc2)c2ccc(F)cc2)CC1,x,n,n,n,32,x

# Assay outcomes from PubChem BioAssay.
